Laboratory results taken from paper PMC4745115 (Nature communications, 2014).

How the values were obtained:
BetP [1] = molecular target: T1, BetP (Corynebacterium glutamicum, UniProt P54582, G153D); experiment: tryptophan fluorescence titration, proteoliposomes; assay type: binding
T1 sequence (P54582 1-595 G153D): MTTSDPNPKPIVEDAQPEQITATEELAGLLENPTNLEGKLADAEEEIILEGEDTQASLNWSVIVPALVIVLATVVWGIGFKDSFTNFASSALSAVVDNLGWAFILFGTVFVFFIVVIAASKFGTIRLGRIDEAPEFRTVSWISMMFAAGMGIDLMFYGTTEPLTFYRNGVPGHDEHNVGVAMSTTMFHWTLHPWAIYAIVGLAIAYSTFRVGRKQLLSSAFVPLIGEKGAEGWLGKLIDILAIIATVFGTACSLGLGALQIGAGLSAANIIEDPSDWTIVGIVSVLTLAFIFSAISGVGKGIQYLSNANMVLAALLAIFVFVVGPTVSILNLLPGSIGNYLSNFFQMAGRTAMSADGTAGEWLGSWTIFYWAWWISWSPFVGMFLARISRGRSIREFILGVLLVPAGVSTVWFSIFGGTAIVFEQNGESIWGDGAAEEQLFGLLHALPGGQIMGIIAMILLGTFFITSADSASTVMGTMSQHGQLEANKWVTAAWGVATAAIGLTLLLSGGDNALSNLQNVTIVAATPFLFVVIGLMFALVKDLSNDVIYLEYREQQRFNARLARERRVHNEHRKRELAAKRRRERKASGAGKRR
Method in brief: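 Strep-tagged BetP-G153D was expressed in E. coli, affinity-purified in DDM, and reconstituted into E. coli polar-lipid liposomes (lipid/protein 10:1 w/w, 250 mM KPi pH 7.5), used at 100 μg/ml protein. Substrate was 0.1–16 mM with 100 mM NaCl at pH 7.5, or 0.8–30 mM (pH 5.5) or 0.8–100 mM (pH 7.5) without NaCl. Excitation 295 nm; emission at 340 nm, eight readings averaged. Mean and SD were fitted for the binding constant.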

BetP [2] = molecular target: BetP (Corynebacterium glutamicum, UniProt P54582); experiment: […]-betaine uptake in E. coli MKH13 expressing BetP; assay type: cell-based; settings: 250 μM [14C]-betaine, NaCl titration, pH 7.5, 800 mOsmol/kg, 37 °C; labelled compound
BetP (Corynebacterium glutamicum, UniProt P54582), sequence (P54582 whole entry): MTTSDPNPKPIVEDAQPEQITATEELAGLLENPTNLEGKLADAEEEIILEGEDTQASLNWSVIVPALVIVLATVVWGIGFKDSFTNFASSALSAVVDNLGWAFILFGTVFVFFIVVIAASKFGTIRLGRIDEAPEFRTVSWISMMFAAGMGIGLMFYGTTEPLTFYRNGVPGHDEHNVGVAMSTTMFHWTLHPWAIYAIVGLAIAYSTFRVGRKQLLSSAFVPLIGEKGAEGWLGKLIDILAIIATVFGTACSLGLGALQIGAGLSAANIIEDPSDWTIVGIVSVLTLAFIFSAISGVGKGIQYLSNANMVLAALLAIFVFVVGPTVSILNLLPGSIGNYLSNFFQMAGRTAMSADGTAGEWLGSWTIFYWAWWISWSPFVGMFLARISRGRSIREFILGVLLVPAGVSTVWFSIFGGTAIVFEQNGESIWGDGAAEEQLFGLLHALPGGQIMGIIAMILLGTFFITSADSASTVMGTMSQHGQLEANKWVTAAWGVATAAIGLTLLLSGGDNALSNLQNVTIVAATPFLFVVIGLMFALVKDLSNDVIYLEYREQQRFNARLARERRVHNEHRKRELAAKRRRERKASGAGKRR

**Q.** For `C[N+](C)(C)CCO` [Choline], which Kd (BetP [1]) is on record?
**A.** 1.15 ± 0.09 mM

**Q.** How did the “[14C]-betaine uptake in E. coli MKH13 expressing BetP” value (BetP [2]) turn out when `C[N+](C)(C)CC(=O)[O-]` [[14C]-betaine] was run?
**A.** cells expressing BetP WT or the mutant N309A
